Rows were chosen to be rich in hits. Some 2.9% of all compounds tested hit in one or more screens of this group.
OX1R antag-1: blocks the human orexin 1 receptor; O43613; CHO/OX1R cells, Fluo-8 calcium fluorescence, orexin A; inhibition, % at 5 µM; actives 0.43% (n = 330,000);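 active = inhibition above its plate's threshold, mean inhibition of all tested compounds on the plate plus 3 SD, cut at about 37% in these data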
Target sequence (O43613 whole entry, looked up): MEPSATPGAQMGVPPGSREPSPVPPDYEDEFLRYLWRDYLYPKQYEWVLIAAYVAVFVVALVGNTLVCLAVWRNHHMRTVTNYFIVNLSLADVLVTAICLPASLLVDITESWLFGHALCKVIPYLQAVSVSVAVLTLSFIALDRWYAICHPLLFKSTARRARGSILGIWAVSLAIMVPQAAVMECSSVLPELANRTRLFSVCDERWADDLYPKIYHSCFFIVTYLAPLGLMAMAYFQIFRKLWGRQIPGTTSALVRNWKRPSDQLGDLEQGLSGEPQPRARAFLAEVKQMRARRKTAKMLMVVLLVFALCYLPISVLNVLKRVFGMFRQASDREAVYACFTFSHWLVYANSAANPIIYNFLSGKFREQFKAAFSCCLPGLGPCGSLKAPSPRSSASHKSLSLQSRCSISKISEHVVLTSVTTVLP
CHO parental Ca: counter-screen for OX1R antagonists: effect in parental CHO cells; parental CHO-K1, ATP-induced calcium, Fluo-8 fluorescence; inhibition, % at 5.6 µM; actives 0.63% (n = 330,000); AID 463079;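 active = inhibition above that plate's mean sample inhibition plus 3 SD, cut at about 26% in these data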
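Material – parental CHO cells · Reagent – ATP stimulus · Compound – single nominal dose of 5.6 µM per compound · Detection – Fluo-8 fluorescence · Read-out basis – percent inhibition of calcium signal · Controls – ATP-challenged DMSO wells low, unchallenged DMSO wells high · Repeats – no replicates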
CHO-K1 Ca antag: counter-screen for M1 antagonists: effect in parental CHO-K1 cells | inhibition, % at 3 µM | ATP-induced calcium, Fluo-8 fluorescence | actives 0.6% (n = 360,000);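 active = inhibition above a per-plate cutoff, the plate's mean sample inhibition plus 3 SD, cut at about 24% in these data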
M1 ag parental: M1 agonist counterscreen hit in parental CHO-K1 cells. Fluo-8 calcium fluorescence; scaled to maximal ATP response, vehicle zero. activation, % at 3 µM. actives 0.48% (n = 360,000). AID 602248; in the data active = activation above about 15%;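 note: untransfected CHO-K1 host cells lacking M1 receptor as counterscreen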
OX1R antag-2: blocks the human orexin 1 receptor; actives 1.8% (n = 330,000); OX1R-expressing cells, FRET antagonist read-out; AID 485270; O43613; inhibition, % at 6.6 µM; in the data active = inhibition mostly above about 38%, no sharp cut-off; inactive = mostly below about 40%
CHO-K1 Ca PAM: nonselective activator or artifact in parental CHO-K1 calcium assay. AID 602247. ATP EC20, Fluo-8 calcium fluorescence; 0% at ATP EC20, 100% at ATP max. actives 0.02% (n = 360,000). activation, % at 3 µM;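 active = activation above the run cutoff, the mean activation of all test compounds plus 3 SD, cut at about 40% in these data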;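 note: peak over basal fluorescence ratio in a 140 s read after ATP addition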
Hits are given with their value; 0 = inactive; - = no result given.

SMILES | OX1R antag-1 | CHO parental Ca | CHO-K1 Ca antag | M1 ag parental | OX1R antag-2 | CHO-K1 Ca PAM
CC(C)(C)c1nnc(NS(=O)(=O)c2cc(Cl)ccc2Cl)s1 | 0 | 0 | 0 | 0 | 0 | 0
O=C(NC1CCCCC1)C(=O)c1c(-c2ccccc2)[nH]c2ccccc12 | 0 | 0 | 27 | 0 | 0 | 0
O=C(N/C(=C/c1ccc(F)cc1)C(=O)N1CCOCC1)c1ccco1 | - | - | 0 | 0 | - | 0
CCCCCOc1ccc(C(C)(O)C(CN2CCOCC2)c2ccccc2)cc1 (stereo not drawn) | 0 | 0 | 0 | 0 | 0 | 0
Cc1[nH]c(=O)[nH]c(=O)c1S(=O)(=O)Nc1cccc([N+](=O)[O-])c1C | - | - | 0 | 0 | - | 0
O=C(COc1ccccc1)NC(=S)N1CCc2ccccc21 | 0 | 0 | 24 | 0 | 0 | 0
O=c1[nH]c(=O)n2c(c1-c1ccccc1)OC(CBr)C2 (stereo not drawn) | - | - | 0 | 0 | - | 0
CC(=O)c1sc(N/N=C\c2ccc(N(C)C)cc2)nc1C | 0 | 0 | 0 | 0 | 58 | 0
O=c1c(C(c2ccc(O)cc2)c2c(O)nc3n(c2=O)CCCS3)c(O)nc2n1CCCS2 | 0 | 0 | 0 | 0 | 0 | 0
CCOC(=O)c1ccc(N2C(=O)c3cccc4c(C(=O)O)ccc(c34)C2=O)cc1 | 0 | 0 | 0 | 0 | 0 | 0
COc1ccc(-c2nc3ncccc3o2)cc1NC(=O)c1cccs1 | 0 | 0 | 0 | 0 | 0 | 0
COc1n[nH]c2nncnc12 | 0 | 0 | 0 | 0 | 121 | 0
COc1ccc(SCCN2CC[C@@H](C)CCC2=O)cc1 | 0 | 0 | 24.0 | 0 | 0 | 0
Cc1cc(C(=O)N2CCN(S(=O)(=O)c3ccc(F)c(Cl)c3)CC2)c(C)o1 | 0 | 0 | 0 | 0 | 0 | 0
O=C(Nc1c[nH]c(=O)[nH]c1=O)c1cc([N+](=O)[O-])cc([N+](=O)[O-])c1 | 0 | 0 | 0 | 0 | 69 | 0
CC1Oc2ccccc2N(CC(=O)NCC2CCCO2)C1=O (stereo not drawn) | 0 | 0 | 0 | 0 | 0 | 0
COc1ccccc1C(=O)Nc1cccc2cccnc12 | 0 | 0 | 0 | 0 | 73 | 0
CC(=O)c1ccc2c3c(cccc13)C(=O)N(c1c(C)nn(C)c1C)C2=O | 0 | 0 | 0 | 0 | 67.0 | 0
COc1ccc(C)cc1NC(=O)C(OC(=O)CNC(=O)c1cccc(F)c1)c1ccccc1 (stereo not drawn) | 0 | 0 | 31 | 0 | 0 | 0
CCc1c(C(=O)Nc2ccc(OC)c(Cl)c2)[nH]c(C)c1C(C)=O | 50 | 32 | 0 | 0 | 89 | 0
O=C(Nc1ncc(S(=O)(=O)c2ccc([N+](=O)[O-])cc2)s1)c1ccccc1F | 54 | 39 | 0 | 0 | 0 | 0
CN(C)c1ccc(/C=C/C(=O)c2cccnc2)cc1 | 68.0 | 49.5 | 0 | 64.6 | 0 | 0
FC(F)(F)c1nc(N2CCCC2)ncc1-c1nnnn1-c1ccc(Cl)cc1 | 61 | 47 | 0 | 0 | 0 | 0
O=C(c1ccccc1)c1ccc(OCC(O)CNCc2ccc(Cl)cc2)cc1 (stereo not drawn) | 0 | 0 | 0 | 18.1 | 0 | 0
CC(C)=CCC[C@](C)(O[C@@H]1O[C@H](CO[C@@H]2O[C@H](CO)[C@@H](O)[C@H](O)[C@H]2O)[C@@H](O)[C@H](O)[C@H]1O)C1CC[C@]2(C)C1C(=O)CC1[C@@]3(C)CC[C@H](O[C@H]4O[C@@H](CO)[C@H](O)[C@@H](O)[C@@H]4O)C(C)(C)C3CC[C@]12C (stereo partly drawn) | 0 | 0 | 0 | 0 | 0 | 0
SMILES | OX1R antag-1 | CHO parental Ca | CHO-K1 Ca antag | M1 ag parental | OX1R antag-2 | CHO-K1 Ca PAM
Cc1c(N=N/C(C(=O)Nc2ccccc2)=C(/O)c2ccccc2)c(=O)n(-c2ccccc2)n1C | 0 | 0 | 0 | 0 | 0 | 0
O=C(COC(=O)c1ccc([N+](=O)[O-])s1)Nc1ccc(Cl)cn1 | 0 | 0 | 0 | 0 | 0 | 0
CC(C)(C)OC(=O)C[C@H]1C/C=C\C[C@H](CC(=O)N(CCO)Cc2ccccc2)C(=O)N[C@H](C(C)(C)C)COC1=O | 0 | 0 | 0 | 0 | 0 | 0
COc1ccccc1/C=C1\SC(=S)N(CCC(=O)Nc2cccc(O)c2)C1=O | 0 | 0 | 0 | 0 | 0 | 0
O=C(CN(C1CCCCC1)S(=O)(=O)c1ccccc1)N1CCCC1 | 0 | 0 | 0 | 0 | 0 | 0
CCCCNC(=O)CCC(=O)NNc1nc2ccccc2c2nc(C)nn12 | 0 | 0 | 0 | 0 | 0 | 0
COc1ccccc1Nc1ccc(NS(=O)(=O)c2ccc(C(C)=O)cc2)cc1 | 0 | 0 | 0 | 0 | 0 | 0
CCC(C)NC(=O)c1nn(Cc2ccccc2)c(=O)c2ccccc12 (stereo not drawn) | 0 | 0 | 0 | 0 | 0 | 0
CC(=O)Nc1c(Nc2ccccc2)c2ccccc2oc1=O | 0 | 0 | 0 | 15.3 | 0 | 0
O=C1C(C=Nc2ccccc2O)=C(O)c2ccccc21 | 0 | 0 | 0 | 0 | 59.1 | 0
Cc1ccc(OCC(=O)Nc2cccc(S(=O)(=O)N3CCCC3)c2)cc1C | - | - | 0 | 0 | - | 0
CSc1ccc(S(=O)(=O)NCC(=O)OCC(=O)NCC2CCCO2)cc1[N+](=O)[O-] (stereo not drawn) | 0 | 0 | 0 | 0 | 56 | 0
CCOc1ccccc1NC(=O)Nc1ccsc1C(=O)OC | 0 | 0 | 0 | 0 | 0 | 0
Cc1nc(C(=O)Nc2ccccc2Cl)cc2c1[nH]c1ccccc12 | 0 | 0 | 0 | 0 | 0 | 0
COc1cc(/C=N/OCC(=O)Nc2cc(C)on2)ccc1OCc1ccccc1 | 0 | 0 | 0 | 20.1 | 0 | 0
Nc1n[nH]c(-c2ccc([N+](=O)[O-])cc2[N+](=O)[O-])n1 | 0 | 0 | 0 | 0 | 67 | 0
N#C/C(=C(/O)c1ccc2c(c1)OCO2)c1nc2cc(C(F)(F)F)ccc2s1 | 0 | 0 | 0 | 0 | 58 | 0
O=C(NCc1ccccn1)Nc1cc(Cl)cc(Cl)c1 | 0 | 29 | 0 | 0 | 0 | 0
CCOC(=O)c1cc2c(=O)n3ccccc3nc2n(Cc2ccco2)c1=NC(=O)c1cccnc1 | 0 | 0 | 0 | 0 | 52 | 0
COc1ccc(/C(N)=N/OC(=O)/C=C/c2ccccc2)cc1 | 0 | 0 | 0 | 0 | 0 | 0
COc1ccc(N2CCN(C(=O)C3CCCN(S(=O)(=O)c4ccc5c(c4)oc(=O)n5C)C3)CC2)cc1 (stereo not drawn) | 0 | 0 | 0 | 0 | 0 | 0
CC1CCCCC1NC(=S)Nc1ccc(SC(F)F)cc1 (stereo not drawn) | 40.0 | 0 | 0 | 0 | 0 | 0
COc1ccc(-c2nc3ccccn3c2NCc2ccc3c(c2)OCO3)cc1 | 0 | 0 | 0 | 0 | 0 | 0
O=S(=O)(c1ccccc1)N(CC1CO1)c1ccccc1 (stereo not drawn) | 0 | 0 | 0 | 16 | 0 | 0
CN(C)S(=O)(=O)c1ccc(/C(O)=C2/C(=O)C(=O)N(CCCN3CCOCC3)C2c2ccncc2)cc1 (stereo not drawn) | 0 | 0 | 0 | 0 | 73 | 0
Cc1ccc(C(=O)OCc2nc3ccccc3s2)o1 | 0 | 0 | 0 | 16 | 0 | 0
Fc1ccc(-n2nnnc2-c2cnc(-c3cccs3)nc2C(F)(F)F)cc1 | 0 | 51 | 0 | 0 | 83 | 0
COc1c(-c2ccc([N+](=O)[O-])cc2[N+](=O)[O-])c(=O)n(C)c(=O)n1C | 0 | 0 | 0 | 0 | 50.9 | 0
O=C(NN1c2ccccc2CCc2ccccc21)c1ccccc1Br | 0 | 0 | 0 | 0 | 66.3 | 0

Bioassay records (PubChem)
